A selection: hits, their analogues and other compounds. The true share with any hit is near 2.3%.
SF-1 act – activators of human SF-1, primary screen, cell-based, CHO-K1, Gal4-SF-1 LBD, luciferase luminescence; Steroidogenic factor 1 (Homo sapiens), Q13285; activation, % at 10 µM; 65,000 compounds, 1.9% hits; CHO-K1 Gal4-SF-1 LBD luciferase reporter; % increase over DMSO SF-1-specific signal;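 active = activation above the mean activation of all tested compounds plus 3 SD, cut at about 50% in these data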
Target sequence (Q13285 whole entry, looked up, the tested form may be a part): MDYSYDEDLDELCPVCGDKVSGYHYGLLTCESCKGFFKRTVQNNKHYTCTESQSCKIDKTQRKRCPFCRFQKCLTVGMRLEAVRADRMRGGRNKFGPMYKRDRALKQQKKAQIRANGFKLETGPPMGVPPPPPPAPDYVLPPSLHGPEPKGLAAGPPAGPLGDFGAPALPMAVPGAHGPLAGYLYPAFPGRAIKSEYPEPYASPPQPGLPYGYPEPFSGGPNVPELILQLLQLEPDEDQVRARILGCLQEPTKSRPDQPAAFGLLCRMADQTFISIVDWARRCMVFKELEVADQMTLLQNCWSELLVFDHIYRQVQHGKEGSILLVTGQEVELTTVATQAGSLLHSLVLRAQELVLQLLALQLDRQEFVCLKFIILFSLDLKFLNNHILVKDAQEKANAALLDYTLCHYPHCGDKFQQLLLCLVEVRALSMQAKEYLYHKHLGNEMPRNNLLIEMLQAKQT
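Test system: CHO-K1 cells co-transfected with Gal4 DBD–human SF-1 LBD, 5xGal4 luciferase reporter. Quantity: 4,000 cells per well. Compound: 10 µM only. Incubation: compound added 1 h post-seeding, 20 h exposure at 37 °C, 5% CO2. Detection: SteadyLite luciferase luminescence. Replication: one test per compound.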
JNK3 blocker – JNK3 kinase activity inhibitors, primary screen, biochemical, human, purified enzyme. HTS. 60,000 compounds, 0.61% hits. inhibition, % at 8 µM. Mitogen-activated protein kinase 10 (Homo sapiens), P53779; in the data active = inhibition above about 17%;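 note: 0% = DMSO and 100% = reference inhibitor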
MT1-MMP txn act – MT1-MMP promoter reporter activation – cell-based, luciferase luminescence, primary screen; HT1080 MT1-MMP promoter luciferase reporter, overnight; active compounds read high; activation factor at 10 µM; 86,000 compounds, 0.16% hits; AID 750, 2007;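 active = activation factor of at least 2 for MT1-MMP transcription at 10 µM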
RORa activator – activators of orphan receptor RORA, primary screen, cell-based, luminescence. Nuclear receptor ROR-alpha (Homo sapiens), P35398. CHO-K1 Gal4-RORA LBD luciferase reporter; percent increase over mock-subtracted basal signal. activation, % at 10 µM. 65,000 compounds, 1.5% hits. AID 560, 2006;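 active = activation above the mean of all tested compounds plus 3 SD, cut at about 49% in these data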;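 note: 0% = DMSO-treated RORA cells and 100% = added signal equal to DMSO minus mock-transfected cells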
Active calls of the source: *; nt = no result shown.

SMILES | SF-1 act | JNK3 blocker | MT1-MMP txn act | RORa activator
COc1cc(OC)cc(C(=O)Nc2nc3ccccc3[nH]2)c1 | nt | nt | 1.4 | nt
CCOC(=O)c1c(-c2ccccc2)[nH]c2ccc(O)cc12 | 23 | 42* | 1 | -5
O=C(c1ccc2c(c1)OCO2)N1CCc2ccccc2C1 | 44 | 3 | 1.8 | 66*
O=C(Nc1ccc(S(=O)(=O)N2CCCCCC2)cc1)c1ccc(Br)o1 | 13 | 11 | 1.3 | 50*
COCc1cc(C)nc(SCC(=O)Nc2cc3c(cc2C#N)OCO3)c1C#N | -4 | 22* | 1.2 | 6
COc1ccc(C(=O)Nc2nc3ccccc3[nH]2)cc1OC | 50* | 5 | 1.3 | 18
C/C(N)=C(/C#N)C(=O)CSc1nnc(Nc2c(C)cccc2C)s1 | -14 | 4 | 1 | -2
CC(C)CNS(=O)(=O)c1ccc(C(=O)Nc2ccc3c(c2)OCCO3)cc1 | 9 | -3 | 1.9 | 73*
CCn1c(SCC(=O)Nc2ccc(Cl)cc2)nnc1C1CC1 | 0 | 22* | 1.1 | -16
O=C(NCCc1c[nH]c2ccccc12)c1cnc2n(c1=O)CCS2 | 48 | -5 | 1.5 | 60*
CCC1=C2CC[C@H]3C(=O)NC(=O)[C@H]3[C@H]2[C@@]2(C)C(=O)N(CC3CC3)C(=O)N2C1=O | nt | nt | 1.1 | nt
Cc1ccc2nc(NC(=O)c3ccc(Cn4cc(Cl)cn4)o3)sc2c1 | 13 | 4 | 1.1 | 55*
CCN(CC)S(=O)(=O)c1ccc(NC(=O)c2ccccn2)cc1 | 55* | 10 | 1.4 | 49*
COc1ccc(-c2cn3c(C)c(C(=O)NCCN4CCOCC4)sc3n2)cc1 | 10 | -4 | 1.3 | -11
Cc1nc(SCC(=O)c2cccs2)c2oc3ccccc3c2n1 | nt | nt | 1.2 | nt
COc1ccc2c(c1OC)C(=O)N(c1cccc(C)c1)C2 | 11 | -5 | 0.8 | 12
CC(=O)N(C)c1nc(-c2ccc(Cl)cc2)cs1 | 29 | nt | 1 | 16
C=CCn1c(C)cc(C(=O)CSc2nc3ccccc3o2)c1C | 40 | 0 | 1.1 | 10
COc1cccc(CN(C(=O)c2cc3ccccc3oc2=O)C2CC2)c1 | 17 | -11 | 1.6 | 52*
CCC(=O)Nc1cccc(-c2nnc(SCC(=O)c3ccccc3)n2C)c1 | 44 | 2 | 1.4 | 61*
CC(C)(C)n1ncc2c(=O)n(CC(=O)c3ccc(Cl)cc3)cnc21 | 87* | 1 | 1.6 | 59*
Cn1c(-c2ccccc2)cnc1SCc1nc2ccccc2c(=O)[nH]1 | 69* | -1 | 0.9 | 29
CCCCC(=O)Nc1ccc(Cl)cn1 | 5 | -4 | 1.6 | 3
O=C(Nc1ccc2ccccc2c1)c1cccnc1 | 66* | 5 | 1.3 | 73*
CC(=O)c1cccc2c(O)c(C3=Nc4ccccc4C3=O)[nH]c12 | nt | nt | 2.3* | nt
SMILES | SF-1 act | JNK3 blocker | MT1-MMP txn act | RORa activator
COc1ccc(C(=O)c2sc(NC(C)C)nc2N)cc1OC | 1 | 15 | 1.4 | -21
Cc1ccc(-n2c(C)cc(C(=O)COC(=O)c3c(C)noc3C)c2C)cc1 | 79* | 6 | 1.3 | 2
Cc1cccc2sc(NC(=O)c3ccc(Cl)s3)nc12 | 50* | -6 | 1.7 | 23
O=C(c1ccc2c(c1)OCO2)N1CCCc2ccccc21 | -2 | 2 | 1.5 | 4
O=C(CC(SCc1ccco1)c1ccc(O)cc1)c1cccs1 (stereo not drawn) | 31 | -3 | 1.7 | 87*
O=C(CN1C(=O)NC2(CCCCCC2)C1=O)c1ccc2c(c1)OCCO2 | 89* | 2 | 1.3 | 25
O=C(NCc1ccco1)c1cc(-c2ccc3c(c2)OCO3)on1 | 43 | -5 | 1.7 | 51*
CCN(CC)S(=O)(=O)c1cccc(-c2cn3cc(C)ccc3n2)c1 | nt | nt | 1.8 | nt
COc1ccc(-c2nn(C)c(=O)c3ccccc23)cc1CNC(=O)CN1CCOCC1 | -30 | -7 | 1.3 | -40
CCn1c(CSc2nnc(-c3ccc4c(c3)OCO4)o2)nc2cc(S(=O)(=O)N(C)C)ccc21 | -5 | -1 | nt | -19
CCCCCCN(C(=O)CCCCCN1C(=O)NC(c2ccc(Cl)cc2)C(C(=O)OCc2ccccc2)=C1C)C(C(=O)NCCCC)c1ccc(OCC(=O)OC)c(C(=O)OC)c1 (stereo not drawn) | nt | nt | 1.1 | nt
Cc1ccc(NC(=O)Nc2ccc(F)cc2)nc1 | 83* | 10 | 1.8 | 25
COC(=O)c1ccc(C(NC(=O)OCc2ccccc2)/C(I)=C/[C@@H](C)C(=O)NCc2cc(C)n(C)n2)cc1 (stereo partly drawn) | nt | nt | 1.1 | nt
O=C(Nc1ccccc1)N1CCOCC1 | nt | nt | 1.1 | nt
Cc1ccc(NC(=O)c2ocnc2C)cc1Cl | 72* | nt | 1.6 | 61*
O=C1c2ccccc2C(=O)N1CC1=CCS(=O)(=O)C1 | -22 | -3 | 1.1 | -4
O=c1[nH]c(=O)n(CCOc2ccc(Cl)cc2)cc1Br | -12 | 5 | 1.1 | -3
COc1ccc(Nc2ncnc3c2cnn3-c2cccc(C)c2)cc1OC | -3 | 2 | 1.1 | 7
Cn1c(Br)nc2c1c(=O)n(CC(O)COc1ccccc1)c(=O)n2C (stereo not drawn) | 1 | -5 | 1 | 19
CC(C)c1ccc2oc(-c3ccc(NC(=O)c4ncn[nH]4)cc3)nc2c1 | 66* | 7 | 1 | 33
Cc1ccc2cc3cc(C(=O)N4CCCCC4C)oc3nc2c1 (stereo not drawn) | 65* | -1 | 1 | 27
COc1cccc(C(=O)c2sc(NC(C)C)nc2N)c1 | -36 | 17* | 1.6 | -57
Cc1noc(C)c1CSc1nc2ccccc2n1CCc1ccccc1 | 2 | -3 | 1.3 | -11
Cc1cc(C)n(C(=O)CCCCCCCCC(=O)n2nc(C)cc2C)n1 | nt | nt | 1.1 | nt
CCOc1ccc(NC(=O)c2cc3n(n2)C(C(F)(F)F)CC(c2ccco2)N3)cc1 (stereo not drawn) | 18 | 6 | 1 | 60*
SMILES | SF-1 act | JNK3 blocker | MT1-MMP txn act | RORa activator
CC(C)=C1C(=O)C(c2ccccc2)=C2CN3C(=O)N(CCc4ccccc4)C(=O)[C@]3(C)[C@H]21 | nt | nt | 1 | nt
CCOC(=O)c1ccc(NC(=O)C2CCCO2)cc1 (stereo not drawn) | 64* | 0 | 1.5 | 12
CCc1cc(=O)oc2cc(C)cc(OC(=O)c3ccco3)c12 | 1 | 20* | 1 | -19
COc1ccc(N(C(=O)c2ccco2)S(=O)(=O)c2cc(OC)ccc2OC)cc1 | -5 | -2 | 1.1 | -12
Cc1cc(C(=O)CSc2nc3ccccc3[nH]2)c(C)n1C | 61* | 5 | 1 | 59*
c1ccc2cc(OCc3nc4ccccc4[nH]3)ccc2c1 | nt | nt | 1.9 | nt
Cn1c(C(=O)NCC2CCCO2)cc2oc3ccccc3c21 (stereo not drawn) | 50* | 2 | 1.3 | 59*
CC(C)NC(=O)c1cc(-c2ccc(Br)cc2)on1 | 35 | -2 | 5.1* | 66*

From PubChem
